Experimental data published in ChEMBL document CHEMBL1133565 (J Med Chem, 2000).
pIC50, pKi: −log10 of the molar value.

Columns and labels:
[1] = target: T1, Sodium-dependent dopamine transporter (Homo sapiens, UniProt Q01959); experiment: Binding affinity against cloned human dopamine transporter using 40-80 pM [125I]RTI.
Outline: (§1)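 Membranes from cells expressing recombinant human transporters: DAT in C6 cells, later HEK293; SERT and NET in HEK293. Cells lysed (2 mM HEPES, 1 mM EDTA), spun at 30000g, resuspended in 0.32 M sucrose, about 15 µg protein. GF/C filtration. Duplicates; IC50 converted to Ki by Cheng-Prusoff.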

[2] = target: T2, Sodium-dependent serotonin transporter (Homo sapiens, UniProt P31645); experiment: Ratio of serotonin uptake to serotonin binding
Target sequence in this assay (P31645 whole entry, looked up): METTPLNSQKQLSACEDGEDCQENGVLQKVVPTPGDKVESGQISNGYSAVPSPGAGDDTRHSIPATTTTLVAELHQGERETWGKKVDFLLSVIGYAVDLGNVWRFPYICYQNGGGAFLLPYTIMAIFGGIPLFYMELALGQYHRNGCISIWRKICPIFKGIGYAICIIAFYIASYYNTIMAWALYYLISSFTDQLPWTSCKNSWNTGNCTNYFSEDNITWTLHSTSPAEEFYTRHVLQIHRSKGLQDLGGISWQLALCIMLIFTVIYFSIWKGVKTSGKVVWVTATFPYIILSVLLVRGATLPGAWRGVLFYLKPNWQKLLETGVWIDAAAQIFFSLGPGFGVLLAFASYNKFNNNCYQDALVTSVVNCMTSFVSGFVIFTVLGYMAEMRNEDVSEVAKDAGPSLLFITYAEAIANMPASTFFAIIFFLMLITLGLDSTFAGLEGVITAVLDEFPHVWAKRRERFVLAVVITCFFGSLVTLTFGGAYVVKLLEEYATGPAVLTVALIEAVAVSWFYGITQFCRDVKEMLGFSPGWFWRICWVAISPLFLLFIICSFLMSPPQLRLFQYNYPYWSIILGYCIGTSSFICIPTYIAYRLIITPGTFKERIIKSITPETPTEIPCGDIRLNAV

[3] = target: Monoamine transporters; serotonin & dopamine (Homo sapiens) (UniProt P31645+Q01959); experiment: Ratio of inhibition of serotonin uptake to inhibition of dopamine uptake; assay type: protein assay
[4] = target: T1, Sodium-dependent dopamine transporter; experiment: Ratio of dopamine uptake to dopamine binding
[5] = target: T3, Sodium-dependent noradrenaline transporter (Homo sapiens, UniProt P23975); experiment: Binding affinity against norepinephrine cloned human transporter using 40-80 pM [125I]RTI
Target sequence in this assay (P23975 whole entry): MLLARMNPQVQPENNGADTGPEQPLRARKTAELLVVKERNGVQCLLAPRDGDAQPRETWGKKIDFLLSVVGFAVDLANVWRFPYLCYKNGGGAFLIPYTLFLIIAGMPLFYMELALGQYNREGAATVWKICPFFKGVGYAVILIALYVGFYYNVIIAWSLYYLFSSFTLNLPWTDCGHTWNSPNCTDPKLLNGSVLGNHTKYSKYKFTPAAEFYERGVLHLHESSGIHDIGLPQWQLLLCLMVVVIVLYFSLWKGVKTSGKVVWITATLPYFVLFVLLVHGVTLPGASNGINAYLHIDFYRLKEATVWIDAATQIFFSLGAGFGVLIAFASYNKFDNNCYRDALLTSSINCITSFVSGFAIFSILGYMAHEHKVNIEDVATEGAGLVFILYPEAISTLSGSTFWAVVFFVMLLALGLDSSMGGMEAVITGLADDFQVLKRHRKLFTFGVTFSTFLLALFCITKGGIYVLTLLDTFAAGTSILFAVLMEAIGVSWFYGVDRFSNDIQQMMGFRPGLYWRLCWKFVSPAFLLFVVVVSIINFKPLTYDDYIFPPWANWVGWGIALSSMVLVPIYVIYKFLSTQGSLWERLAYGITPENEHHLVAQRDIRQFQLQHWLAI

[6] = target: T2, Sodium-dependent serotonin transporter; experiment: Binding affinity against cloned serotonin human transporter using 40-80 PM [125I]RTI; outline: as §1
Target sequence in this assay (P31645 whole entry): as the sequence (P31645 whole entry, looked up) above

[7] = target: T2, Sodium-dependent serotonin transporter; experiment: Inhibition of reuptake of [3H]5-HT (20 nM) by serotonin transporter
Outline: (§2)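 Uptake used whole confluent cells: hSERT in HEK293; hDAT in C6, later HEK293. Cells were washed and scraped in PBS at 25 °C, then preincubated 10 min with drug in Krebs HEPES at 25 °C. [3H]5HT or [3H]DA was added at 20 nM final for 10 min, then filtered on 0.05% polyethylenimine-soaked filters. Six drug concentrations, each in triplicate.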
Target sequence in this assay (P31645 whole entry): as the sequence (P31645 whole entry, looked up) above

[8] = target: T3, Sodium-dependent noradrenaline transporter; experiment: Inhibition of reuptake of [3H]-NE (20 nM) by norepinephrine transporter
Target sequence in this assay (P23975 whole entry): as the sequence (P23975 whole entry) above

[9] = target: T1, Sodium-dependent dopamine transporter; experiment: Inhibition of reuptake of [3H]DA (20 nM) by dopamine transporter; outline: as §2
[10] = Effective dose for generalization to 10 mg/kg cocaine in rat (value is standard error of the population of 88 independent determinations); assay type: functional
[11] = species: Mus musculus; experiment: Effective dose on 8 hr locomotor assay in mice (value is standard error of the population of 72 independent determinations); assay type: functional
Outline: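 Groups of 8 nonhabituated male Swiss-Webster mice (Hsd:ND4, 2-3 months), dosed ip in 0.9% saline vehicle just before testing. Horizontal photobeam breaks counted in 10-min bins for 8 h from 0800 h, one mouse per chamber.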

[12] = target: T3, Sodium-dependent noradrenaline transporter; experiment: Ratio of norepinephrine uptake to norepinephrine binding
Target sequence in this assay (P23975 whole entry, looked up): as the sequence (P23975 whole entry) above

Monoamine transporters; serotonin & dopamine (Homo sapiens), sequence (P31645 whole entry, looked up): as the sequence (P31645 whole entry, looked up) above
Monoamine transporters; serotonin & dopamine (Homo sapiens), sequence (Q01959 whole entry, looked up): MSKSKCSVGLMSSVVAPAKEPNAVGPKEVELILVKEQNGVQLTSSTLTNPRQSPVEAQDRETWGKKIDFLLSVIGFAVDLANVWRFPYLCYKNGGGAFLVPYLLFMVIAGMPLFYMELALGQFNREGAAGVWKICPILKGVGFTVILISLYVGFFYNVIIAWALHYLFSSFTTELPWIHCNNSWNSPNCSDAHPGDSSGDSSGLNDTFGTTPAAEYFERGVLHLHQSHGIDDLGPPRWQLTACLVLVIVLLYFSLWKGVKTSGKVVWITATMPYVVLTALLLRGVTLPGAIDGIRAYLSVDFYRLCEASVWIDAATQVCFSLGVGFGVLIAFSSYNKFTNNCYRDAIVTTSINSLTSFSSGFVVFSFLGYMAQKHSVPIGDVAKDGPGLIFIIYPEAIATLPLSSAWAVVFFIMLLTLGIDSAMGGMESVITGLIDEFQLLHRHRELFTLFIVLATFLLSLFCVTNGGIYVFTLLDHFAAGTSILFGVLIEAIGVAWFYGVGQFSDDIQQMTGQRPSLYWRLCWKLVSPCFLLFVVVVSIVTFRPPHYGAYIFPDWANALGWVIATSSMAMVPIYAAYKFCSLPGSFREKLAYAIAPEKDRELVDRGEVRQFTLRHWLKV
T1 sequence (Q01959 whole entry): as the sequence (Q01959 whole entry, looked up) above

| Compound | pKi [1] | Ratio [2] | Ratio [3] | Ratio [4] | pKi [5] | pKi [6] | pIC50 [7] | pIC50 [8] | pIC50 [9] | ED50 [10] | ED50 [11] | Ratio [12] |
| --- | --- | --- | --- | --- | --- | --- | --- | --- | --- | --- | --- | --- |
| CC(C)N(C)[C@H]1C[C@@H](c2ccc(Cl)c(Cl)c2)c2ccccc21 | 6.17 | 25 | 1.9 | 1.4 | 6.19 | 7.14 | 5.74 | 5.74 | 6.02 | – | – | – |
| CCN[C@H]1C[C@@H](c2ccc(Cl)c(Cl)c2)c2ccccc21 | 6.85 | 4 | 0.02 | 11 | – | 8.33 | 7.72 | 6.77 | 6.00 | – | – | – |
| CC(C)N(C)[C@@H]1C[C@@H](c2ccc(Cl)c(Cl)c2)c2ccccc21 | 6.74 | 34 | 7.9 | 1.1 | 6.59 | 7.36 | 5.82 | 6.38 | 6.72 | 3.3 mg/kg | 2.9 mg/kg | – |
| CC(C)N[C@@H]1C[C@@H](c2ccc(Cl)c(Cl)c2)c2ccccc21 | 7.49 | 2.6 | 4.7 | 1.6 | 6.96 | 7.03 | 6.62 | 7.12 | 7.29 | – | 3.1 mg/kg | 0.68 |
| CCCN(C)[C@H]1C[C@@H](c2ccc(Cl)c(Cl)c2)c2ccccc21 (relative stereo) | – | 4 | 0.8 | 0.83 | 5.70 | 6.70 | 6.09 | 6.27 | 6.00 | – | – | 0.27 |
| CC(C)(C)N[C@H]1C[C@@H](c2ccc(Cl)c(Cl)c2)c2ccccc21 (relative stereo) | 6.19 | – | – | 2.3 | 5.96 | 5.77 | < 5.00 | 5.74 | 5.82 | – | – | 1.6 |
| Clc1ccc([C@@H]2C[C@@H](NCc3ccccc3)c3ccccc32)cc1Cl (relative stereo) | 7.10 | – | – | 1.6 | 6.34 | 6.42 | < 5.00 | 5.59 | 6.89 | – | > 20 mg/kg | – |
| CCCN[C@@H]1C[C@@H](c2ccc(Cl)c(Cl)c2)c2ccccc21 (relative stereo) | 6.66 | 3.7 | 9.1 | 0.24 | 7.26 | 6.89 | 6.32 | 6.89 | 7.28 | 2.3 mg/kg | 8.1 mg/kg | 2.4 |
| CCCN[C@H]1C[C@@H](c2ccc(Cl)c(Cl)c2)c2ccccc21 (relative stereo) | 6.55 | 2.6 | 2.1 | 2.2 | 6.27 | 6.30 | 5.89 | 6.20 | 6.21 | – | – | 1.2 |
| CCN(C)[C@@H]1C[C@@H](c2ccc(Cl)c(Cl)c2)c2ccccc21 (relative stereo) | 7.41 | 1.5 | 0.089 | 6.9 | 6.60 | 7.80 | 7.62 | 6.82 | 6.57 | – | 2.7 mg/kg | 0.6 |
| Clc1ccc([C@@H]2C[C@H](NCc3ccccc3)c3ccccc32)cc1Cl (relative stereo) | 5.96 | – | – | – | 5.32 | 5.68 | < 5.00 | < 5.00 | 5.28 | – | – | – |
| CN(C)[C@H]1C[C@@H](c2ccc(Cl)c(Cl)c2)c2ccccc21 (relative stereo) | 7.20 | 2.3 | 0.01 | 8.7 | 6.82 | 8.62 | 8.26 | 7.07 | 6.26 | – | – | – |
| CCN[C@@H]1C[C@@H](c2ccc(Cl)c(Cl)c2)c2ccccc21 (relative stereo) | 8.09 | 6.5 | 0.21 | 7.5 | 7.32 | 8.70 | 7.89 | 7.55 | 7.21 | – | 1 mg/kg | – |
| CN([C@@H]1C[C@@H](c2ccc(Cl)c(Cl)c2)c2ccccc21)C(C)(C)C (relative stereo) | 6.05 | – | – | 3 | 6.36 | 5.33 | < 5.00 | 6.00 | 5.57 | – | – | – |
| CCN(C)[C@H]1C[C@@H](c2ccc(Cl)c(Cl)c2)c2ccccc21 (relative stereo) | 6.18 | 5.5 | 0.14 | 0.8 | 5.62 | 7.89 | 7.14 | 5.36 | 6.28 | – | – | 1.8 |
| CN(Cc1ccccc1)[C@H]1C[C@@H](c2ccc(Cl)c(Cl)c2)c2ccccc21 (relative stereo) | < 5.00 | 2.3 | – | – | < 5.00 | 6.52 | 6.15 | < 5.00 | – | – | – | – |
| CN(C)[C@@H]1C[C@@H](c2ccc(Cl)c(Cl)c2)c2ccccc21.O=C(O)/C=C\C(=O)O (relative stereo) | 7.72 | – | – | – | 7.02 | 9.48 | 7.19 | 7.47 | 6.70 | 1.3 mg/kg | 2.4 mg/kg | – |
| CN(Cc1ccccc1)[C@@H]1C[C@@H](c2ccc(Cl)c(Cl)c2)c2ccccc21 (relative stereo) | 6.92 | 21 | 6.7 | 4.6 | 5.55 | 6.74 | 5.43 | 5.80 | 6.26 | – | 5.7 mg/kg | – |
| CCCN(C)[C@@H]1C[C@@H](c2ccc(Cl)c(Cl)c2)c2ccccc21 (relative stereo) | 6.60 | 2.1 | 0.56 | 1.4 | 6.40 | 7.04 | 6.72 | 6.19 | 6.47 | 1.5 mg/kg | 1.7 mg/kg | 1.6 |
| CC(C)(C)N[C@@H]1C[C@@H](c2ccc(Cl)c(Cl)c2)c2ccccc21 (relative stereo) | 6.89 | 4.2 | 8.4 | 2.8 | 6.82 | 6.13 | 5.51 | 6.51 | 6.43 | – | > 28 mg/kg | 2.1 |
| CN([C@H]1C[C@@H](c2ccc(Cl)c(Cl)c2)c2ccccc21)C(C)(C)C (relative stereo) | 5.55 | – | – | – | 5.66 | < 5.00 | – | < 5.00 | < 5.00 | – | – | – |
| CC(C)N[C@H]1C[C@@H](c2ccc(Cl)c(Cl)c2)c2ccccc21 (relative stereo) | 6.35 | 2.3 | 0.21 | 3.1 | 5.46 | 6.89 | 6.52 | 5.82 | 5.85 | – | – | 0.43 |
| CN(C)[C@@H]1C[C@@H](c2ccc(Cl)c(Cl)c2)c2ccccc21 (relative stereo) | – | 200 | 0.033 | 11 | – | – | – | – | – | – | – | – |
| CN[C@@H]1C[C@@H](c2ccc(Cl)c(Cl)c2)c2ccccc21 (relative stereo) [(R,S)-INDATRALINE] | – | – | – | – | – | – | – | – | – | – | 1.2 mg/kg | – |
| CN(C)[C@@H]1C[C@@H](c2ccc(Cl)c(Cl)c2)c2ccccc21 (stereo in doubt; (+)) [listing 1 of 2 here] | 8.06 | – | – | – | 7.28 | 10.22 | 8.20 | 7.68 | 6.92 | – | 0.96 mg/kg | – |
| CN(C)[C@@H]1C[C@@H](c2ccc(Cl)c(Cl)c2)c2ccccc21 (stereo in doubt; (+)) [listing 2 of 2 here] | – | 110 | 0.053 | 14 | – | – | – | – | – | – | – | – |
| CN(C)[C@@H]1C[C@@H](c2ccc(Cl)c(Cl)c2)c2ccccc21 (stereo in doubt; (-)) [listing 1 of 2 here] | 7.42 | – | – | – | 6.89 | 8.44 | 6.89 | 6.89 | 6.19 | – | – | – |
| CN(C)[C@@H]1C[C@@H](c2ccc(Cl)c(Cl)c2)c2ccccc21 (stereo in doubt; (-)) [listing 2 of 2 here] | – | – | 0.02 | 17 | – | – | – | – | – | – | – | – |
| COC(=O)[C@H]1[C@@H](OC(=O)c2ccccc2)C[C@@H]2CC[C@H]1N2C [COCAINE] | – | – | – | – | – | – | – | – | – | 3.61 mg/kg | 7.92 mg/kg | – |
